Assay results as given in ChEMBL document CHEMBL4346727, “Synthesis and pharmacological evaluation of novel N-Mannich bases derived from 5,5-diphenyl and 5,5-di(propan-2-yl)imidazolidine-2,4-dione core” (Bioorg Med Chem Lett, 2019).
The source made the active and inactive calls. No cut-off for these calls is given here.

Columns and labels:
[1] = Neurotoxicity in CD1 mouse at 50 mg/kg, ip measured after 2 hrs by rotarod test; settings: in vivo
[2] = Neurotoxicity in Sprague-Dawley rat at 30 mg/kg, po measured after 4 hr by rotarod test; format: toxicity, organism-based; settings: in vivo
Summary of the method: (§1)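 Rats given one oral dose of 30 mg/kg and tested on the rotarod at 0.25, 0.5, 1, 2, 4 and 6 h.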

[3] = Neurotoxicity in po dosed Sprague-Dawley rat model by rotarod test; format: toxicity, organism-based; settings: in vivo
Summary of the method: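 Rats dosed orally; neurotoxicity scored on the rotarod. Screening used a fixed 30 mg/kg, with animals checked at 0.25, 0.5, 1, 2, 4 and 6 h; the reading is the number of four rats showing neurotoxicity. In quantitative runs, a median toxic dose (TD50, mg/kg) was determined after oral dosing at the time of peak effect.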

Rattus norvegicus [4] = assay: Anticonvulsant activity in po dosed Sprague-Dawley rat assessed as time to peak effect on protection against subcutaneous pentylenetetrazole-induced seizures; format: functional
Mus musculus [5] = assay: Anticonvulsant activity in CD1 mouse assessed as protection against 32 mA current-induced seizure at 50 mg/kg, ip measured after 15 mins by 6 Hz psychomotor seizure test
Mus musculus [6] = assay: Anticonvulsant activity in ip dosed CD1 mouse assessed as protection against 50 mA current-induced seizure and measured after 4 hrs by maximal electroshock seizure test; format: functional; settings: read-out: MED
Summary of the method: (§2)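 Mice were screened after intraperitoneal doses of 30, 100 and 300 mg/kg in the maximal electroshock and subcutaneous pentylenetetrazole tests, examined at 0.5 and 4 h. The value recorded is the minimum dose showing activity. No activity up to 300 mg/kg is scored as absent.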

Mus musculus [7] = assay: Anticonvulsant activity in CD1 mouse assessed as protection against subcutaneous pentylenetetrazole-induced seizures at 300 mg/kg, ip and measured after 4 hrs; format: functional, organism-based
Summary of the method: as §2

Mus musculus [8] = assay: Anticonvulsant activity in ip dosed CD1 mouse assessed as protection against subcutaneous pentylenetetrazole-induced seizures; format: functional
Summary of the method: (§3)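 Median effective doses were quantified in the maximal electroshock, subcutaneous pentylenetetrazole and 6 Hz tests after intraperitoneal dosing in mice or oral dosing in rats, at the time of peak effect. ED50 values are reported with ranges in parentheses.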

[9] = Neurotoxicity in ip dosed CD1 mouse assessed as time to peak effect by rotarod test; format: toxicity, organism-based; settings: in vivo
Mus musculus [10] = assay: Anticonvulsant activity in ip dosed CD1 mouse assessed as protection against 32 mA current-induced seizure by 6 Hz psychomotor seizure test; format: functional
Summary of the method: as §3

[11] = Neurotoxicity in CD1 mouse at 100 mg/kg, ip and measured after 0.5 to 4 hrs by rotarod test; format: toxicity, organism-based; settings: in vivo
Summary of the method: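 Rotarod neurotoxicity screen in mice after intraperitoneal dosing. For the 6 Hz series the count is mice out of four showing neurotoxicity, scored as inability to grasp the rotarod or muscle spasms, at 0.25–4 h. For the initial screen the minimum toxic dose is taken from 30, 100 and 300 mg/kg at 0.5 and 4 h.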

Mus musculus [12] = assay: Antiallodynic activity in CD1 mouse assessed as reduction in oxaliplatin-induced neuropathic pain in early phase by measuring paw withdrawal force at 11 mg/kg, ip measured after 3 hrs by Von Frey test relative to untreated control; format: functional; design: scale not given: the % may be the effect or the level left
Mus musculus [13] = assay: Anticonvulsant activity in ip dosed CD1 mouse assessed as protection against 50 mA current-induced seizure and measured after 0.5 hrs by maximal electroshock seizure test; format: functional; settings: read-out: MED
Summary of the method: as §2

Mus musculus [14] = assay: […] in CD1 mouse model assessed as formalin-induced nociception by measuring AUC during acute phase at 11 mg/kg, ip measured for 5 mins by formalin test relative to control; format: functional
Rattus norvegicus [15] = assay: Anticonvulsant activity in po dosed Sprague-Dawley rat assessed as time to peak effect on protection against 150 mA current-induced seizures; format: functional
Summary of the method: as §3

Mus musculus [16] = assay: Anticonvulsant activity in CD1 mouse assessed as protection against 32 mA current-induced seizure at 25 mg/kg, ip measured after 4 hrs by 6 Hz psychomotor seizure test
Mus musculus [17] = assay: Anticonvulsant activity in CD1 mouse assessed as protection against 32 mA current-induced seizure at 100 mg/kg, ip measured after 4 hrs by 6 Hz psychomotor seizure test
Rattus norvegicus [18] = assay: Anticonvulsant activity in po dosed Sprague-Dawley rat assessed as protection against 150 mA current-induced seizures; format: functional
Summary of the method: as §3

Mus musculus [19] = assay: Anticonvulsant activity in CD1 mouse assessed as protection against 32 mA current-induced seizure at 100 mg/kg, ip measured after 1 hr by 6 Hz psychomotor seizure test
[20] = Neurotoxicity in po dosed Sprague-Dawley rat assessed as time to peak effect by rotarod test; format: toxicity, organism-based; settings: in vivo
[21] = Neurotoxicity in CD1 mouse at 50 mg/kg, ip measured after 15 mins by rotarod test; settings: in vivo, 0.25 h
Mus musculus [22] = assay: Anticonvulsant activity in ip dosed CD1 mouse assessed as time to peak effect on protection against 50 mA current-induced seizures; format: functional
Summary of the method: as §3

Mus musculus [23] = assay: Anticonvulsant activity in CD1 mouse assessed as protection against 32 mA current-induced seizure at 100 mg/kg, ip measured after 2 hrs by 6 Hz psychomotor seizure test
[24] = Neurotoxicity in CD1 mouse at 50 mg/kg, ip measured after 30 mins by rotarod test; settings: in vivo, 0.5 h
Rattus norvegicus [25] = assay: Anticonvulsant activity in po dosed Sprague-Dawley rat assessed as protection against subcutaneous pentylenetetrazole-induced seizures; format: functional
[26] = Neurotoxicity in CD1 mouse at 25 mg/kg, ip measured after 15 mins by rotarod test; settings: in vivo, 0.25 h
Mus musculus [27] = assay: Anticonvulsant activity in ip dosed CD1 mouse assessed as time to peak effect on protection against 32 mA current-induced seizure by 6 Hz psychomotor seizure test; format: functional
Summary of the method: as §3

[28] = Neurotoxicity in Sprague-Dawley rat at 30 mg/kg, po measured after 2 hr by rotarod test; format: toxicity, organism-based; settings: in vivo
Summary of the method: as §1

[29] = Neurotoxicity in CD1 mouse at 25 mg/kg, ip measured after 1 hr by rotarod test; settings: in vivo
Mus musculus [30] = assay: Anticonvulsant activity in CD1 mouse assessed as protection against 32 mA current-induced seizure at 50 mg/kg, ip measured after 30 mins by 6 Hz psychomotor seizure test
[31] = Protection index, ratio of TD50 for neurotoxicity in ip dosed CD1 mouse by rotarod test to ED50 for anticonvulsant activity in CD1 mouse by 6 Hz psychomotor seizure test; format: toxicity, organism-based; settings: in vivo, read-out: Ratio TD50/ED50
Mus musculus [32] = assay: Antiallodynic activity in CD1 mouse assessed as reduction in oxaliplatin-induced neuropathic pain in late phase by measuring paw withdrawal force at 11 mg/kg, ip measured after 7 days by Von Frey test relative to untreated control; format: functional; design: scale not given: the % may be the effect or the level left
Mus musculus [33] = assay: Anticonvulsant activity in CD1 mouse assessed as protection against 32 mA current-induced seizure at 100 mg/kg, ip measured after 30 mins by 6 Hz psychomotor seizure test

With `CN1CCN(CN2C(=O)NC(c3ccccc3)(c3ccccc3)C2=O)CC1` the Activity [1] was “Non-Toxic”, the Activity [2] was “Non-Toxic” and the TD50 [3] was greater than 500 mg/kg. The Time (Rattus norvegicus [4]) was 2 h, the Activity (Mus musculus [5]) was “Active” and the minimal effective dose (Mus musculus [6]) was 10 mg/kg. The Activity (Mus musculus [7]) was “inactive”, the ED50 (Mus musculus [8]) was greater than 80 mg/kg and the Time [9] was 1 h. For the same compound, the ED50 (Mus musculus [10]) was 12.2 mg/kg, the Activity [11] was “Toxic” and the Activity (Mus musculus [12]) was 53%. The minimal effective dose (Mus musculus [13]) was 10 mg/kg, the Activity (Mus musculus [14]) was 67.52% and the Time (Rattus norvegicus [15]) was 2 h. The Activity (Mus musculus [16]) was “inactive”, the Activity (Mus musculus [17]) was “Active” and the ED50 (Rattus norvegicus [18]) was 38.5 mg/kg. The Activity (Mus musculus [19]) was “Active”, the Time [20] was 2 h and the Activity [21] was “Non-Toxic”. The Time (Mus musculus [22]) was 4 h, the Activity (Mus musculus [23]) was “Active” and the Activity [24] was “Non-Toxic”. For the same compound, the ED50 (Rattus norvegicus [25]) was greater than 250 mg/kg, the Activity [26] was “Non-Toxic” and the Time (Mus musculus [27]) was 1 h. For the same compound, the Activity [28] was “Non-Toxic”, the Activity [29] was “Non-Toxic” and the Activity (Mus musculus [30]) was “Active”. The selectivity ratio [31] was 6.19, the Activity (Mus musculus [32]) was 61% and the Activity (Mus musculus [33]) was “Active”.
